Tests used:
Type in all cases: functional
CCRF-CEM = assay: Cytotoxicity against human CCRF-CEM cells
K562 = assay: Cytotoxicity against human K562 cells
How it was run: (§1)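 Tested in a 60-cell-line human tumor panel screen; the read-out is growth inhibition, reported as GI50 for each cell line.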

MOLT-4 = assay: Cytotoxicity against human MOLT4 cells; how it was run: as §1
A549 = assay: Cytotoxicity against human A549 cells; how it was run: as §1
[1] = Cytotoxicity against human EKVX cells; how it was run: as §1
HOP-62 = assay: Cytotoxicity against human HOP62 cells; how it was run: as §1
NCI-H226 = assay: Cytotoxicity against human NCI-H226 cells; how it was run: as §1
NCI-H23 = assay: Cytotoxicity against human NCI-H23 cells; how it was run: as §1
COLO 205 = assay: Cytotoxicity against human COLO205 cells; how it was run: as §1
HCC 2998 = assay: Cytotoxicity against human HCC2998 cells; how it was run: as §1
[2] = Cytotoxicity against human HCT15 cells; how it was run: as §1
HT-29 = assay: Cytotoxicity against human HT-29 cells; how it was run: as §1
KM12 = assay: Cytotoxicity against human KM12 cells; how it was run: as §1
SF-295 = assay: Cytotoxicity against human SF295 cells; how it was run: as §1
SF-539 = assay: Cytotoxicity against human SF539 cells; how it was run: as §1
SNB-19 = assay: Cytotoxicity against human SNB19 cells; how it was run: as §1
SNB-75 = assay: Cytotoxicity against human SNB75 cells
How it was run: (§2)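 Cell line run as part of the 60-cell-line screening panel; growth inhibition was reported as a GI50 for each line.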

U-251 = assay: Cytotoxicity against human U251 cells; how it was run: as §2
LOX IMVI = assay: Cytotoxicity against human LOXIMVI cells; how it was run: as §1
M14 = assay: Cytotoxicity against human M14 cells; how it was run: as §1
NCI-H322M = assay: Cytotoxicity against human NCI-H322M cells; how it was run: as §1
NCI-H460 = assay: Cytotoxicity against human NCI-H460 cells; how it was run: as §1
SK-MEL-2 = assay: Cytotoxicity against human SK-MEL-2 cells; how it was run: as §1
SK-MEL-5 = assay: Cytotoxicity against human SK-MEL-5 cells; how it was run: as §1
[3] = Cytotoxicity against human UACC257 cells; how it was run: as §2
[4] = Cytotoxicity against human UACC62 cells; how it was run: as §2
[5] = Cytotoxicity against human OVCAR3 cells; how it was run: as §1
[6] = Cytotoxicity against human OVCAR4 cells; how it was run: as §1
[7] = Cytotoxicity against human OVCAR5 cells; how it was run: as §1
[8] = Cytotoxicity against human OVCAR8 cells; how it was run: as §1
[9] = Cytotoxicity against human NCI-ADR-RES cells; how it was run: as §1
SK-OV-3 = assay: Cytotoxicity against human SKOV3 cells; how it was run: as §1
A498 = assay: Cytotoxicity against human A498 cells; how it was run: as §1
ACHN = assay: Cytotoxicity against human ACHN cells; how it was run: as §1
CAKI-1 = assay: Cytotoxicity against human Caki1 cells; how it was run: as §1
RXF 393 = assay: Cytotoxicity against human RXF393 cells; how it was run: as §1
TK-10 = assay: Cytotoxicity against human TK10 cells; how it was run: as §2
[10] = Cytotoxicity against human UO31 cells; how it was run: as §2
DU-145 = assay: Cytotoxicity against human DU145 cells; how it was run: as §1
MCF7 = assay: Cytotoxicity against human MCF7 cells; how it was run: as §1
MDA-MB-231 = assay: Cytotoxicity against human MDA-MB-231 cells; how it was run: as §1
BT-549 = assay: Cytotoxicity against human BT549 cells; how it was run: as §1
T47D = assay: Cytotoxicity against human T47D cells; how it was run: as §2
MDA-MB-468 = assay: Cytotoxicity against human MDA-MB-468 cells; how it was run: as §1
[11] = read-out: pLC50 (the source's name) (converted)

## COc1cc(/C=C/c2cc(O)c3cc[nH]c3c2)cc2c1O[C@]1(C)CC[C@@H](O)C(C)(C)[C@H]1C2
CCRF-CEM
  GI50: 0.525 µM
CCRF-CEM; [11]
  CC50: > 100 µM
CCRF-CEM; read-out: pTGI (converted)
  TGI: 36.3 µM
K562
  GI50: 0.708 µM
K562; [11]
  CC50: > 100 µM
K562; read-out: pTGI (converted)
  TGI: 20.4 µM
MOLT-4
  GI50: 0.309 µM
MOLT-4; [11]
  CC50: 75.9 µM
MOLT-4; read-out: pTGI (converted)
  TGI: 1.78 µM
A549
  GI50: 1.48 µM
A549; read-out: pTGI (converted)
  TGI: 3.72 µM
[1]
  GI50: 3.47 µM
[1]; [11]
  CC50: 91.2 µM
[1]; read-out: pTGI (converted)
  TGI: 27.5 µM
HOP-62
  GI50: 1.91 µM
HOP-62; [11]
  CC50: > 100 µM
HOP-62; read-out: pTGI (converted)
  TGI: 8.13 µM
NCI-H226
  GI50: 12 µM
NCI-H226; [11]
  CC50: 70.8 µM
NCI-H226; read-out: pTGI (converted)
  TGI: 28.8 µM
NCI-H23
  GI50: 1.7 µM
NCI-H23; [11]
  CC50: 61.7 µM
NCI-H23; read-out: pTGI (converted)
  TGI: 8.13 µM
COLO 205
  GI50: 1.26 µM
COLO 205; [11]
  CC50: 11.5 µM
COLO 205; read-out: pTGI (converted)
  TGI: 3.39 µM
HCC 2998
  GI50: 2.88 µM
HCC 2998; [11]
  CC50: 55 µM
HCC 2998; read-out: pTGI (converted)
  TGI: 14.5 µM
[2]; HCT-15
  GI50: 0.324 µM
[2]; HCT-15, read-out: pLC50 (the source's name) (converted)
  CC50: > 100 µM
[2]; HCT-15, read-out: pTGI (converted)
  TGI: 33.9 µM
HT-29
  GI50: 0.708 µM
HT-29; [11]
  CC50: 93.3 µM
HT-29; read-out: pTGI (converted)
  TGI: 4.07 µM
KM12
  GI50: 0.457 µM
KM12; [11]
  CC50: 9.55 µM
KM12; read-out: pTGI (converted)
  TGI: 1.86 µM
SF-295; read-out: GI50
  GI50: 0.23 µM
SF-295; read-out: pGI50 (converted)
  GI50: 0.234 µM
SF-295; [11]
  CC50: 6.03 µM
SF-295; read-out: pTGI (converted)
  TGI: 1 µM
SF-539
  GI50: 0.257 µM
SF-539; read-out: pTGI (converted)
  TGI: 1.23 µM
SNB-19
  GI50: 1.32 µM
SNB-19; [11]
  CC50: > 100 µM
SNB-19; read-out: pTGI (converted)
  TGI: 18.2 µM
SNB-75
  GI50: 0.269 µM
SNB-75; [11]
  CC50: > 100 µM
SNB-75; read-out: pTGI (converted)
  TGI: 4.57 µM
U-251
  GI50: 0.479 µM
U-251; [11]
  CC50: > 100 µM
U-251; read-out: pTGI (converted)
  TGI: 13.8 µM
LOX IMVI
  GI50: 0.363 µM
LOX IMVI; [11]
  CC50: 4.57 µM
LOX IMVI; read-out: pTGI (converted)
  TGI: 1.32 µM
M14
  GI50: 0.676 µM
M14; [11]
  CC50: 6.17 µM
M14; read-out: pTGI (converted)
  TGI: 2.19 µM
NCI-H322M
  GI50: 3.47 µM
NCI-H322M; [11]
  CC50: > 100 µM
NCI-H322M; read-out: pTGI (converted)
  TGI: 25.1 µM
NCI-H460
  GI50: 0.871 µM
NCI-H460; [11]
  CC50: 5.37 µM
NCI-H460; read-out: pTGI (converted)
  TGI: 2.29 µM
SK-MEL-2
  GI50: 1.12 µM
SK-MEL-2; [11]
  CC50: 31.6 µM
SK-MEL-2; read-out: pTGI (converted)
  TGI: 7.24 µM
SK-MEL-5
  GI50: 0.195 µM
SK-MEL-5; [11]
  CC50: 1.12 µM
SK-MEL-5; read-out: pTGI (converted)
  TGI: 0.457 µM
[3]; UACC-257
  GI50: 2.34 µM
[3]; UACC-257, read-out: pLC50 (the source's name) (converted)
  CC50: 28.8 µM
[3]; UACC-257, read-out: pTGI (converted)
  TGI: 8.32 µM
[4]; UACC-62
  GI50: 2.19 µM
[4]; UACC-62, read-out: pLC50 (the source's name) (converted)
  CC50: 43.7 µM
[4]; UACC-62, read-out: pTGI (converted)
  TGI: 7.24 µM
[5]; OVCAR-3
  GI50: 1.82 µM
[5]; OVCAR-3, read-out: pLC50 (the source's name) (converted)
  CC50: > 100 µM
[5]; OVCAR-3, read-out: pTGI (converted)
  TGI: 10.5 µM
[6]; OVCAR-4
  GI50: 3.31 µM
[6]; OVCAR-4, read-out: pLC50 (the source's name) (converted)
  CC50: > 100 µM
[6]; OVCAR-4, read-out: pTGI (converted)
  TGI: 34.7 µM
[7]; OVCAR-5
  GI50: 7.41 µM
[7]; OVCAR-5, read-out: pLC50 (the source's name) (converted)
  CC50: > 100 µM
[7]; OVCAR-5, read-out: pTGI (converted)
  TGI: 41.7 µM
[8]; OVCAR-8
  GI50: 1.2 µM
[8]; OVCAR-8, read-out: pLC50 (the source's name) (converted)
  CC50: > 100 µM
[8]; OVCAR-8, read-out: pTGI (converted)
  TGI: 30.9 µM
[9]
  GI50: 2.57 µM
[9]; [11]
  CC50: > 100 µM
[9]; read-out: pTGI (converted)
  TGI: 33.9 µM
SK-OV-3
  GI50: 1.51 µM
  LC50: > 100 µM
SK-OV-3; read-out: pTGI (converted)
  TGI: 10 µM
A498
  GI50: 1.55 µM
A498; [11]
  CC50: 56.2 µM
A498; read-out: pTGI (converted)
  TGI: 8.91 µM
ACHN
  GI50: 1.1 µM
  LC50 (concentration killing 50% of cells): > 100 µM
ACHN; read-out: pTGI (converted)
  TGI: 14.1 µM
CAKI-1
  GI50: 0.741 µM
  LC50: 20.9 µM
CAKI-1; read-out: pTGI (converted)
  TGI: 2.29 µM
RXF 393
  GI50: 0.115 µM
  LC50: 0.871 µM
RXF 393; read-out: pTGI (converted)
  TGI: 0.316 µM
TK-10
  GI50: 5.62 µM
  LC50: > 100 µM
TK-10; read-out: pTGI (converted)
  TGI: 49 µM
[10]; UO-31
  GI50: 0.479 µM
  LC50: > 100 µM
[10]; UO-31, read-out: pTGI (converted)
  TGI: 2.04 µM
DU-145
  GI50: 1.15 µM
  LC50 (50% lethal concentration): 25.1 µM
DU-145; read-out: pTGI (converted)
  TGI: 6.76 µM
MCF7
  GI50: 1.29 µM
  LC50: 51.3 µM
MCF7; read-out: pTGI (converted)
  TGI: 20.4 µM
MDA-MB-231
  GI50: 1.82 µM
  LC50: > 100 µM
MDA-MB-231; read-out: pTGI (converted)
  TGI: 20.9 µM
BT-549
  GI50: 0.178 µM
BT-549; [11]
  CC50: 95.5 µM
BT-549; read-out: pTGI (converted)
  TGI: 4.57 µM
T47D
  GI50: 5.01 µM
T47D; [11]
  CC50: 83.2 µM
T47D; read-out: pTGI (converted)
  TGI: 22.4 µM
MDA-MB-468
  GI50: 2.45 µM
  LC50: > 100 µM
MDA-MB-468; read-out: pTGI (converted)
  TGI: 7.59 µM
